Measured values from ChEMBL document CHEMBL1128406, “Effects of tubercidin and its 5'-O-methyl ether on adenosine receptors and mediator release functions in mast cells” (1995).

Tests used:
[1] = system: CHO-K1-BH4; assay: Compound is tested for cytotoxicity in Chinese hamster ovary cells (CHO-K1-BH4) in the absence of S-9 microsome fraction at concentration 0.17 micro M; format: functional, Cricetulus griseus
How it was run: (§1)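 CHO-K1-BH4 cells exposed to the test article for 5 h with no exogenous S-9 microsome fraction, then given an overnight recovery period without compound. Relative cytotoxicity was scored afterwards, following the contract lab's CYT/CHO protocol.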

[2] = system: CHO-K1-BH4; assay: Compound is tested for cytotoxicity in Chinese hamster ovary cells (CHO-K1-BH4) in the absence of S-9 microsome fraction at concentration 1.1 micro M; format: functional, Cricetulus griseus; how it was run: as §1
[3] = system: CHO-K1-BH4; assay: Compound is tested for cytotoxicity in Chinese hamster ovary cells (CHO-K1-BH4) in the absence of S-9 microsome fraction at concentration 11 micro M; format: functional, Cricetulus griseus; how it was run: as §1
[4] = system: CHO-K1-BH4; assay: Compound is tested for cytotoxicity in Chinese hamster ovary cells (CHO-K1-BH4) in the absence of S-9 microsome fraction at concentration 1136 micro M; format: functional, Cricetulus griseus; how it was run: as §1
[5] = system: CHO-K1-BH4; assay: Compound is tested for cytotoxicity in Chinese hamster ovary cells (CHO-K1-BH4) in the presence of S-9 microsome fraction at concentration 0.17 micro M; format: functional, Cricetulus griseus
How it was run: (§2)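 CHO-K1-BH4 cells exposed to the test article for 5 h with an S-9 microsome fraction present, then given an overnight compound-free recovery period. Relative cytotoxicity was assessed after recovery.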

[6] = system: CHO-K1-BH4; assay: Compound is tested for cytotoxicity in Chinese hamster ovary cells (CHO-K1-BH4) in the presence of S-9 microsome fraction at concentration 1.1 micro M; format: functional, Cricetulus griseus; how it was run: as §2
[7] = system: CHO-K1-BH4; assay: Compound is tested for cytotoxicity in Chinese hamster ovary cells (CHO-K1-BH4) in the presence of S-9 microsome fraction at concentration 11 micro M; format: functional, Cricetulus griseus; how it was run: as §2
[8] = system: CHO-K1-BH4; assay: Compound is tested for cytotoxicity in Chinese hamster ovary cells (CHO-K1-BH4) in the presence of S-9 microsome fraction at concentration 1136 micro M; format: functional, Cricetulus griseus; how it was run: as §2
[9] = system: CHO-K1-BH4; assay: Compound is tested for cytotoxicity in Chinese hamster ovary cells (CHO-K1-BH4) in the presence of S-9 microsome fraction at concentration 114 micro M; format: functional, Cricetulus griseus; how it was run: as §2
[10] = system: CHO-K1-BH4; assay: Compound is tested for cytotoxicity in Chinese hamster ovary cells (CHO-K1-BH4) in the absence of S-9 microsome fraction at concentration 0.1*10e-4 micro M; format: functional, Cricetulus griseus
How it was run: (§3)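 CHO-K1-BH4 cells exposed to test article for 5 h, with or without exogenous S-9 microsome fraction, then recovered overnight without compound before relative cytotoxicity was scored.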

[11] = system: CHO-K1-BH4; assay: Compound is tested for cytotoxicity in Chinese hamster ovary cells (CHO-K1-BH4) in the absence of S-9 microsome fraction at concentration 1.1*10e-4 micro M; format: functional, Cricetulus griseus; how it was run: as §3
[12] = system: CHO-K1-BH4; assay: Compound is tested for cytotoxicity in Chinese hamster ovary cells (CHO-K1-BH4) in the absence of S-9 microsome fraction at concentration 11.4*10e-4 micro M; format: functional, Cricetulus griseus; how it was run: as §3
[13] = system: CHO-K1-BH4; assay: Compound is tested for cytotoxicity in Chinese hamster ovary cells (CHO-K1-BH4) in the absence of S-9 microsome fraction at concentration 114*10e-4 micro M; format: functional, Cricetulus griseus; how it was run: as §3
[14] = system: CHO-K1-BH4; assay: Compound is tested for cytotoxicity in Chinese hamster ovary cells (CHO-K1-BH4) in the absence of S-9 microsome fraction at concentration 9 micro M; format: functional, Cricetulus griseus; how it was run: as §3
[15] = system: CHO-K1-BH4; assay: Compound is tested for cytotoxicity in Chinese hamster ovary cells (CHO-K1-BH4) in the presence of S-9 microsome fraction at concentration 0.1*10e-4 micro M; format: functional, Cricetulus griseus; how it was run: as §3
[16] = system: CHO-K1-BH4; assay: Compound is tested for cytotoxicity in Chinese hamster ovary cells (CHO-K1-BH4) in the presence of S-9 microsome fraction at concentration 1.1*10e-4 micro M; format: functional, Cricetulus griseus; how it was run: as §3
[17] = system: CHO-K1-BH4; assay: Compound is tested for cytotoxicity in Chinese hamster ovary cells (CHO-K1-BH4) in the presence of S-9 microsome fraction at concentration 11.4*10e-4 micro M; format: functional, Cricetulus griseus; how it was run: as §3
[18] = system: CHO-K1-BH4; assay: Compound is tested for cytotoxicity in Chinese hamster ovary cells (CHO-K1-BH4) in the presence of S-9 microsome fraction at concentration 114*10e-4 micro M; format: functional, Cricetulus griseus; how it was run: as §3
[19] = species on record: Mus musculus; assay: Compound is evaluated for the ability to inhibit the passive cutaneous anaphylaxis (PCA) reaction in mouse in presence of Ag; format: functional
[20] = system: CHO-K1-BH4; assay: Compound is tested for cytotoxicity in Chinese hamster ovary cells (CHO-K1-BH4) in the absence of S-9 microsome fraction at concentration 0 micro M; format: functional, Cricetulus griseus; how it was run: as §1
[21] = system: CHO-K1-BH4; assay: Compound is tested for cytotoxicity in Chinese hamster ovary cells (CHO-K1-BH4) in the absence of S-9 microsome fraction at concentration 0.4 micro M; format: functional, Cricetulus griseus; how it was run: as §1
[22] = system: CHO-K1-BH4; assay: Compound is tested for cytotoxicity in Chinese hamster ovary cells (CHO-K1-BH4) in the absence of S-9 microsome fraction at concentration 3.7 micro M; format: functional, Cricetulus griseus; how it was run: as §1
[23] = system: CHO-K1-BH4; assay: Compound is tested for cytotoxicity in Chinese hamster ovary cells (CHO-K1-BH4) in the absence of S-9 microsome fraction at concentration 360 micro M; format: functional, Cricetulus griseus; how it was run: as §1
[24] = system: CHO-K1-BH4; assay: Compound is tested for cytotoxicity in Chinese hamster ovary cells (CHO-K1-BH4) in the absence of S-9 microsome fraction at concentration 37 micro M; format: functional, Cricetulus griseus; how it was run: as §1
[25] = system: CHO-K1-BH4; assay: Compound is tested for cytotoxicity in Chinese hamster ovary cells (CHO-K1-BH4) in the presence of S-9 microsome fraction at concentration 3.7 micro M; format: functional, Cricetulus griseus; how it was run: as §2
[26] = system: CHO-K1-BH4; assay: Compound is tested for cytotoxicity in Chinese hamster ovary cells (CHO-K1-BH4) in the presence of S-9 microsome fraction at concentration 360 micro M; format: functional, Cricetulus griseus; how it was run: as §2
[27] = system: CHO-K1-BH4; assay: Compound is tested for cytotoxicity in Chinese hamster ovary cells (CHO-K1-BH4) in the presence of S-9 microsome fraction at concentration 37 micro M; format: functional, Cricetulus griseus; how it was run: as §2

## Nc1ncnc2c1ncn2[C@@H]1O[C@H](CO)[C@@H](O)[C@H]1O [ADENOSINE]
[1]
  Inhibition: 0%
[2]
  Inhibition: 22%
[3]
  Inhibition: 19%
[4]
  Inhibition: 43%
[5]
  Inhibition: 0.04%
[6]
  Inhibition: 8%
[7]
  Inhibition: 0%
[8]
  Inhibition: 7%
[9]
  Inhibition: 0%

## Nc1ncnc2c1ccn2[C@@H]1O[C@H](CO)[C@@H](O)[C@H]1O [TUBERCIDIN]
[10]
  Inhibition: 10%
[11]
  Inhibition: 16%
[12]
  Inhibition: 92%
[13]
  Inhibition: 100%
[14]
  Inhibition: 11%
[15]
  Inhibition: 4%
[16]
  Inhibition: 9%
[17]
  Inhibition: 80%
[18]
  Inhibition: 100%
[19]
  grade: 1.17

## COC[C@H]1OC(n2ccc3c(N)ncnc32)[C@H](O)[C@@H]1O (stereo partly drawn)
[20]
  Inhibition: 0%
[21]
  Inhibition: 0%
[22]
  Inhibition: 12%
[23]
  Inhibition: 37%
[24]
  Inhibition: 30%
[25]
  Inhibition: 2%
[26]
  Inhibition: 99%
[27]
  Inhibition: 36%
[19]
  grade: 1.75
